The structures appear in SMILES notation. Calls of active or inactive are those of the source. The calls are words filed in the database; no cut-off is given here.

Sequence of Cannabinoid receptor 2 (Mus musculus, UniProt P47936) (P47936 whole entry): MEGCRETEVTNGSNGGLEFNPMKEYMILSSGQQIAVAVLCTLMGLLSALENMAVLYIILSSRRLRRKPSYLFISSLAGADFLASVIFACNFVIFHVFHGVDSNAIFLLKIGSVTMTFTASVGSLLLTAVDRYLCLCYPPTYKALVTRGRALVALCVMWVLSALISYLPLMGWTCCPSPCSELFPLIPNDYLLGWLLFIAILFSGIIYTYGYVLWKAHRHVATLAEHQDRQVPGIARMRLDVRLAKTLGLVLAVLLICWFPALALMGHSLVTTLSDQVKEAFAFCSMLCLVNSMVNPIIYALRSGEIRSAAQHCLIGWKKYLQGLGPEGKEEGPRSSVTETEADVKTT
T1 sequence (P34972 whole entry): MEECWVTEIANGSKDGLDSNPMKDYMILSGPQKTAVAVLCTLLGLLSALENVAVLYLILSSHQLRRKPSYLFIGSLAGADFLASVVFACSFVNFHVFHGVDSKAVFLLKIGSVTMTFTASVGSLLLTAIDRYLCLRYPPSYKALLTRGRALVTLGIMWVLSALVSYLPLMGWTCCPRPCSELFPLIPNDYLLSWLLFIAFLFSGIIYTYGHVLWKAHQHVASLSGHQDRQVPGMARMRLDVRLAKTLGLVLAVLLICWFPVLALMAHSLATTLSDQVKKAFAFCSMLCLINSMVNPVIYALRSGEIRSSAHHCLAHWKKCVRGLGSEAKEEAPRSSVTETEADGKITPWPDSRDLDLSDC

The first assay addresses T1, Cannabinoid receptor 2 (Homo sapiens, UniProt P34972). Kind of assay: Irreversible binding affinity to human CB2 receptor expressed in HEK293 cells assessed as inhibition of [3H]CP55940 binding to receptor at 10 fold Ki by saturation curve assay relative to control. Type of assay: cell-based.
Conditions: not given
The essentials:
(§1)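 Rat brain CB1 or HEK293 hCB2 membranes pretreated with the isothiocyanate ligand, then run in [3H]CP-55,940 saturation binding. Controls were processed in parallel without ligand. Percent covalent labeling = [Bmax(control) − Bmax(ligand)]/Bmax(control). At least two independent experiments in triplicate; mean ± SEM.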
Regarding `CC1(C)Oc2cc(C34CC5CC(CC(CN=C=S)(C5)O3)C4)cc(O)c2[C@@H]2C[C@H](O)CC[C@H]21`, the Bmax was found to be 32%.

The target in another assay is T2, Cannabinoid receptor 1 (Rattus norvegicus, UniProt P20272). Kind of assay: Displacement of [3H]CP55940 from rat brain CB1 receptor by scintillation counting method. The assay is classed as tissue-based.
T2 sequence (P20272 whole entry): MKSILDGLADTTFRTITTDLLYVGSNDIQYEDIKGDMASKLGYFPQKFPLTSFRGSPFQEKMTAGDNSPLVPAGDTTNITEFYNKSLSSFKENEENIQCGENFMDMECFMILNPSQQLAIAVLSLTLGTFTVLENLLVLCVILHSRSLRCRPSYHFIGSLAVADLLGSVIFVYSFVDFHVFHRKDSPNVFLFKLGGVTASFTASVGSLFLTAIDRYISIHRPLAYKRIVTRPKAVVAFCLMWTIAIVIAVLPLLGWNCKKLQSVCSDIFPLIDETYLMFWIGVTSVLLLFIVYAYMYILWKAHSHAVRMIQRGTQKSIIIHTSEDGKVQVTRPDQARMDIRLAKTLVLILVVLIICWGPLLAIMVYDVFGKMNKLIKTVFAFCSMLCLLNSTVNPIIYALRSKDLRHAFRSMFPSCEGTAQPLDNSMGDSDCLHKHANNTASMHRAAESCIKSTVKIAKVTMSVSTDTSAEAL
Conditions: not given
A digest of the protocol:
(§2)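 Competition binding with [3H]CP-55,940. Receptor source is rat brain membranes (CB1) or membranes from HEK293 cells expressing mouse or human CB2. Ki from competition curves by nonlinear regression. Ki is the mean of three independent experiments, each in triplicate.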
Background: Displacement assays read how much labelled ligand stays bound in the presence of the test substance.
`CC1(C)Oc2cc(C34CC5CC(CC(CN=[N+]=[N-])(C5)O3)C4)cc(O)c2[C@@H]2C[C@H](O)CC[C@H]21` had a Ki of 2.3 nM.

The compound `CC1(C)Oc2cc(C34CC5CC(CC(C(N)=O)(C5)O3)C4)cc(O)c2[C@@H]2C[C@H](CO)CC[C@H]21` returned an inhibitory constant (Ki) of 10.8 nM.

The compound `CC1(C)Oc2cc(C34CC5CC(CC(CN=C=S)(C5)O3)C4)cc(O)c2[C@@H]2C[C@H](O)CC[C@H]21` had an inhibition constant (Ki) of 4.8 nM.

The compound `CC1(C)Oc2cc(C34CC5CC(CC(CN=C=S)(C5)O3)C4)cc(O)c2[C@@H]2C[C@H](CO)CC[C@H]21` returned a Ki of 8.4 nM.

For the compound `CC1(C)Oc2cc(C34CC5CC(CC(CN=[N+]=[N-])(C5)O3)C4)cc(O)c2[C@@H]2C[C@H](CO)CC[C@H]21`, the Ki turned out to be 2 nM.

On to `CC1(C)Oc2cc(C34CC5CC(CC(C#N)(C5)O3)C4)cc(O)c2[C@@H]2C[C@H](O)CC[C@H]21`, for which the inhibition constant Ki was found to be 26.6 nM.

In turn, `CC1(C)Oc2cc(C34CC5CC(CC(C(N)=O)(C5)O3)C4)cc(O)c2[C@@H]2C[C@H](O)CC[C@H]21` had an inhibition constant Ki of 28.7 nM.

In a further assay the target is T2, Cannabinoid receptor 1. Kind of assay: Agonist activity at rat […] CB1 receptor assessed as decrease in forskolin-stimulated cAMP level stimulated for 30 mins followed by Eu-cAMP tracer addition and measured after 60 mins. Type of assay: functional.
Conditions: not given
In general terms: cAMP levels reflect the balance of adenylyl cyclase and phosphodiesterase activity.
As for `CC1(C)Oc2cc(C34CC5CC(CC(CN=[N+]=[N-])(C5)O3)C4)cc(O)c2[C@@H]2C[C@H](O)CC[C@H]21`, the EC50 turned out to be 3.1 nM.

Regarding `CC1(C)Oc2cc(C34CC5CC(CC(CN=C=S)(C5)O3)C4)cc(O)c2[C@@H]2C[C@H](O)CC[C@H]21`, the half-maximal effective concentration (EC50) amounted to 0.8 nM.

As to `CC1(C)Oc2cc(C34CC5CC(CC(CN=C=S)(C5)O3)C4)cc(O)c2[C@@H]2C[C@H](CO)CC[C@H]21`, the EC50 amounted to 0.9 nM.

As for `CC1(C)Oc2cc(C34CC5CC(CC(CN=[N+]=[N-])(C5)O3)C4)cc(O)c2[C@@H]2C[C@H](CO)CC[C@H]21`, the EC50 is 0.9 nM.

Another assay deals with T1, Cannabinoid receptor 2. Kind of assay: Displacement of [3H]CP55940 from human CB2 receptor expressed in HEK293 cell membrane by scintillation counting method. The assay is classed as cell membranes.
Conditions: not given
The essentials: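 Receptor source is rat brain membranes (CB1) or membranes from HEK293 cells expressing mouse or human CB2. Ki from competition curves by nonlinear regression. Ki is the mean of three independent experiments, each in triplicate.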
Turning to `CC1(C)Oc2cc(C34CC5CC(CC(CN=[N+]=[N-])(C5)O3)C4)cc(O)c2[C@@H]2C[C@H](O)CC[C@H]21`, the Ki is 3.1 nM.

`CC1(C)Oc2cc(C34CC5CC(CC(C(N)=O)(C5)O3)C4)cc(O)c2[C@@H]2C[C@H](CO)CC[C@H]21` came in with an inhibition constant Ki of 91.8 nM.

Consider `CC1(C)Oc2cc(C34CC5CC(CC(CN=C=S)(C5)O3)C4)cc(O)c2[C@@H]2C[C@H](O)CC[C@H]21`, for which affinity was put at a Ki of 3.6 nM.

`CC1(C)Oc2cc(C34CC5CC(CC(CN=C=S)(C5)O3)C4)cc(O)c2[C@@H]2C[C@H](CO)CC[C@H]21`: the affinity corresponds to a Ki of 4.7 nM.

`CC1(C)Oc2cc(C34CC5CC(CC(CN=[N+]=[N-])(C5)O3)C4)cc(O)c2[C@@H]2C[C@H](CO)CC[C@H]21` showed a Ki of 2.2 nM.

The compound `CC1(C)Oc2cc(C34CC5CC(CC(C#N)(C5)O3)C4)cc(O)c2[C@@H]2C[C@H](O)CC[C@H]21` showed an inhibitory constant (Ki) of 31.7 nM.

Turning to `CC1(C)Oc2cc(C34CC5CC(CC(C(N)=O)(C5)O3)C4)cc(O)c2[C@@H]2C[C@H](O)CC[C@H]21`, the Ki is 369 nM.

System in another assay: not listed separately
Kind of assay: Selectivity ratio of Ki for displacement of [3H]CP55940 from human CB2 receptor expressed in HEK293 cells to Ki for displacement of [3H]CP55940 from mouse CB2 receptor expressed in HEK293 cells. The assay is classed as cell-based.
Conditions: not given
As for `CC1(C)Oc2cc(C34CC5CC(CC(C#N)(C5)O3)C4)cc(O)c2[C@@H]2C[C@H](O)CC[C@H]21`, the Ratio Ki was 20.

A further assay concerns the target T1, Cannabinoid receptor 2. Kind of assay: Agonist activity at human CB2 receptor expressed in HEK293 cells assessed as decrease in forskolin-stimulated cAMP level up to 2.3 uM stimulated for 30 mins followed by Eu-cAMP tracer addition and measured after 60 mins. Conditions: dose microM <=2.3, time 90.0 min. Type of assay: functional, cell-based. The essentials: (§3)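 cAMP accumulation stimulated by forskolin, in HEK293 cells expressing rCB1 or hCB2. Forskolin-stimulated level set to 100%. EC50 obtained by nonlinear regression. […] Values are the average of two independent experiments, each run in triplicate.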
For the compound `CC1(C)Oc2cc(C34CC5CC(CC(CN=[N+]=[N-])(C5)O3)C4)cc(O)c2[C@@H]2C[C@H](O)CC[C@H]21`, the result was inactive.

Turning to `CC1(C)Oc2cc(C34CC5CC(CC(CN=C=S)(C5)O3)C4)cc(O)c2[C@@H]2C[C@H](O)CC[C@H]21`, the outcome was inactive.

Take `CC1(C)Oc2cc(C34CC5CC(CC(CN=C=S)(C5)O3)C4)cc(O)c2[C@@H]2C[C@H](CO)CC[C@H]21`: the result was inactive.

Turning to `CC1(C)Oc2cc(C34CC5CC(CC(CN=[N+]=[N-])(C5)O3)C4)cc(O)c2[C@@H]2C[C@H](CO)CC[C@H]21`, the result was inactive.

In another assay the target is Cannabinoid receptor 1 (Rattus norvegicus) (UniProt P20272). Kind of assay: Agonist activity at rat CB1 receptor expressed in HEK293 cells assessed as inhibition of forskolin-stimulated cAMP level stimulated for 30 mins followed by Eu-cAMP tracer addition and measured after 60 mins. The assay is classed as functional, cell-based. The following applies: filed as agonist, time 90.0 min. A digest of the protocol: as §3
Sequence of Cannabinoid receptor 1 (Rattus norvegicus) (P20272 whole entry): as above
Regarding `CC1(C)Oc2cc(C34CC5CC(CC(CN=[N+]=[N-])(C5)O3)C4)cc(O)c2[C@@H]2C[C@H](O)CC[C@H]21`, the inhibition entry was “Dose-dependent effect”.

For the compound `CC1(C)Oc2cc(C34CC5CC(CC(CN=C=S)(C5)O3)C4)cc(O)c2[C@@H]2C[C@H](O)CC[C@H]21`, the inhibition entry is “Dose-dependent effect”.

As for `CC1(C)Oc2cc(C34CC5CC(CC(CN=C=S)(C5)O3)C4)cc(O)c2[C@@H]2C[C@H](CO)CC[C@H]21`, the inhibition entry is “Dose-dependent effect”.

In the case of `CC1(C)Oc2cc(C34CC5CC(CC(CN=[N+]=[N-])(C5)O3)C4)cc(O)c2[C@@H]2C[C@H](CO)CC[C@H]21`, the inhibition entry was “Dose-dependent effect”.

As to `CCCCCCC(C)(C)c1ccc([C@@H]2C[C@H](O)CC[C@H]2CCCO)c(O)c1`, the inhibition result was “Dose-dependent effect”.

For the next assay the target is unchanged. Kind of assay: Agonist activity at rat CB1 receptor expressed in HEK293 cells assessed as inhibition of forskolin-stimulated cAMP level stimulated for 30 mins followed by Eu-cAMP tracer addition and measured after 60 mins relative to control. Type of assay: functional, cell-based. The following applies: filed as agonist, time 90.0 min. The essentials:
as §3
As for `CC1(C)Oc2cc(C34CC5CC(CC(CN=[N+]=[N-])(C5)O3)C4)cc(O)c2[C@@H]2C[C@H](O)CC[C@H]21`, the Emax was 87%.

Take `CC1(C)Oc2cc(C34CC5CC(CC(CN=C=S)(C5)O3)C4)cc(O)c2[C@@H]2C[C@H](O)CC[C@H]21`: the maximum response (Emax) stood at 88%.

Consider `CC1(C)Oc2cc(C34CC5CC(CC(CN=C=S)(C5)O3)C4)cc(O)c2[C@@H]2C[C@H](CO)CC[C@H]21`, for which the Emax is 94%.

On to `CC1(C)Oc2cc(C34CC5CC(CC(CN=[N+]=[N-])(C5)O3)C4)cc(O)c2[C@@H]2C[C@H](CO)CC[C@H]21`, for which the maximum response (Emax) was found to be 93%.

The next assay has as its target Cannabinoid receptor 2 (Mus musculus, UniProt P47936). Kind of assay: Displacement of [3H]CP55940 from mouse CB2 receptor expressed in HEK293 cell membrane by scintillation counting method. The assay is classed as cell membranes.
Conditions: not given
The essentials: as §2
Take `CC1(C)Oc2cc(C34CC5CC(CC(CN=[N+]=[N-])(C5)O3)C4)cc(O)c2[C@@H]2C[C@H](O)CC[C@H]21`: the Ki amounted to 2.7 nM.

In turn, `CC1(C)Oc2cc(C34CC5CC(CC(C(N)=O)(C5)O3)C4)cc(O)c2[C@@H]2C[C@H](CO)CC[C@H]21` showed an inhibitory constant (Ki) of 34.9 nM.

On to `CC1(C)Oc2cc(C34CC5CC(CC(CN=C=S)(C5)O3)C4)cc(O)c2[C@@H]2C[C@H](O)CC[C@H]21`, for which the affinity corresponds to a Ki of 9.5 nM.

As to `CC1(C)Oc2cc(C34CC5CC(CC(CN=C=S)(C5)O3)C4)cc(O)c2[C@@H]2C[C@H](CO)CC[C@H]21`, affinity was put at a Ki of 6.6 nM.

Regarding `CC1(C)Oc2cc(C34CC5CC(CC(CN=[N+]=[N-])(C5)O3)C4)cc(O)c2[C@@H]2C[C@H](CO)CC[C@H]21`, the Ki worked out at 0.7 nM.

`CC1(C)Oc2cc(C34CC5CC(CC(C#N)(C5)O3)C4)cc(O)c2[C@@H]2C[C@H](O)CC[C@H]21` gave an inhibition constant Ki of 1.6 nM.

In the case of `CC1(C)Oc2cc(C34CC5CC(CC(C(N)=O)(C5)O3)C4)cc(O)c2[C@@H]2C[C@H](O)CC[C@H]21`, the inhibition constant (Ki) was determined as 865 nM.

Another assay addresses Cannabinoid receptor 1 (Rattus norvegicus) (UniProt P20272). Kind of assay: Irreversible binding affinity to rat brain CB1 receptor assessed as inhibition of [3H]CP55940 binding to receptor at 10 fold Ki by saturation curve assay relative to control. The assay is classed as tissue-based. Conditions: filed as agonist. The essentials:
as §1
`CC1(C)Oc2cc(C34CC5CC(CC(CN=C=S)(C5)O3)C4)cc(O)c2[C@@H]2C[C@H](O)CC[C@H]21`: the Bmax amounted to 65%.

The Ki is a measure of affinity in units of concentration, obtained from inhibition or displacement. High values mean a looser hold on the target, low ones a stronger hold on the target. As a reminder, the EC50 is the concentration that produces a half-maximal response. As usually defined, the Emax is the greatest response seen or fitted, relative to the assay's reference.

The values above are taken from ChEMBL document CHEMBL4706700, “Oxa-adamantyl cannabinoids” (Bioorg Med Chem Lett, 2021).
